Source: ChEMBL document CHEMBL4043075, “Development of Fluorinated Analogues of Perhexiline with Improved Pharmacokinetic Properties and Retained Efficacy” (J Med Chem, 2017)
Activity calls are given as the source filed them. The rule behind the calls is not given here.

What was measured:
[1] = Stability of the compound in pH 7.4 PBS buffer at 37 degC after 1 hr; type: physicochemical; settings: pH 7.4, 1 h
Method in brief: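 Compound incubated 1 h in pH 7.4 PBS at 37 °C, then checked for decomposition.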

CYP2D6 = CYP2D6 (Homo sapiens, UniProt P10635); test: Drug metabolism assessed as human CYP2D6-mediated compound degradation by measuring half life at 5 uM up to 45 mins in presence of NADPH by LC-MS/MS analysis; type: ADME
[2] = Half life in human liver microsomes at 3 uM up to 45 mins in presence of NADPH by LC-MS/MS analysis; type: ADME, microsome
[3] = Half life in Sprague-Dawley rat liver microsomes at 3 uM up to 45 mins in presence of NADPH by LC-MS/MS analysis; type: ADME, microsome
Heart = test: Cardioprotective activity against Langendorff perfused C57BL/6 mouse heart assessed as lusitropic effect at 2 uM measured for 40 mins reperfusion period in presence of high fat; type: functional, tissue-based
Method in brief: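 Isolated C57BL/6 hearts (25-30 g) retrogradely perfused at constant 80 mmHg, 37 °C, 95% O2/5% CO2, with modified Krebs containing 1.2 mM sodium palmitate conjugated to 3% BSA. After 10 min stabilisation, 30 min perfusion with control buffer or compound at 2 or 10 µM. LVdP/dt max and min derived from LV pressure over 40 min; mean ± SEM, n = 12-19, 1-way ANOVA with Bonferroni.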

[4] = target: T1, Carnitine O-palmitoyltransferase 1, muscle isoform (Rattus norvegicus, UniProt Q63704); test: Inhibition of Wistar rat heart mitochondrial CPT-1 assessed as reduction in conversion of palmitoyl CoA and L-carnitine into palmitoylcarnitine preincubated for 3 mins followed by L-carnitine and palmitoyl CoA addition measured for 3.5 mins by spectrophotometric analysis
T1 sequence (Q63704 whole entry): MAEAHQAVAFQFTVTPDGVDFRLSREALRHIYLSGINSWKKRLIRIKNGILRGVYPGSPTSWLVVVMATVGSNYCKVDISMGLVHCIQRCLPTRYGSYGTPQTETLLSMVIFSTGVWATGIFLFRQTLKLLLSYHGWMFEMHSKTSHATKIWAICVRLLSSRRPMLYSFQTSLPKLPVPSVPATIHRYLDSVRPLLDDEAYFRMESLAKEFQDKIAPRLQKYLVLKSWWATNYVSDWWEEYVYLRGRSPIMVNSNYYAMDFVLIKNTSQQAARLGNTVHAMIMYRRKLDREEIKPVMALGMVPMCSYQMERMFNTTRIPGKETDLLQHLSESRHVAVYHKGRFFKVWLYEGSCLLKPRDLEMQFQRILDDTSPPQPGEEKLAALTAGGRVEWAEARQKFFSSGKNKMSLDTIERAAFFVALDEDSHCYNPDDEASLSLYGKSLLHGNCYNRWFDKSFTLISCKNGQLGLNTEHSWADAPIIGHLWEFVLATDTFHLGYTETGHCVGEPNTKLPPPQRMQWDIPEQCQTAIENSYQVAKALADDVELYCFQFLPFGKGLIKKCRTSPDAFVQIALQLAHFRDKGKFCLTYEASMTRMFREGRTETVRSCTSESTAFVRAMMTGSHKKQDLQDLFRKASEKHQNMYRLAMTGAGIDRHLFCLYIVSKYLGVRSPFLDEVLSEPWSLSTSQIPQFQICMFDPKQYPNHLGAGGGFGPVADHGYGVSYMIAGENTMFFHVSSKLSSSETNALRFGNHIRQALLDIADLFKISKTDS

CYP2D6, sequence (P10635 whole entry): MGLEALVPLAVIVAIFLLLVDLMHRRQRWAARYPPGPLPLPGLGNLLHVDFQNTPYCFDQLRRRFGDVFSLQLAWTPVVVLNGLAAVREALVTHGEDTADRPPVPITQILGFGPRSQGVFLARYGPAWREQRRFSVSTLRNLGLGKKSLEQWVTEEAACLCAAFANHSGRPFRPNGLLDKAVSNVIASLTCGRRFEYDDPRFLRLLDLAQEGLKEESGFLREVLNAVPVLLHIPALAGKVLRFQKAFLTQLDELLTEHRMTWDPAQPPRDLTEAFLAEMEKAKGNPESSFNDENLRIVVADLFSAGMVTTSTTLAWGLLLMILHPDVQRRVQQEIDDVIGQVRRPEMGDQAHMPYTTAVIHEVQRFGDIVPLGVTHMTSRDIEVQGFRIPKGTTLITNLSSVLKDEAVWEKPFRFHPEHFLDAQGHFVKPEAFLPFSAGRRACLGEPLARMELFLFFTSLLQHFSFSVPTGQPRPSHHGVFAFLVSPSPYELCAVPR

| Stability [1] | half-life at 5 µM (CYP2D6) [min] | half-life at 3 µM [2] [min] | half-life at 3 µM [3] [min] | IC50 [4] [µM] | Compound | Activity (Heart) |
| --- | --- | --- | --- | --- | --- | --- |
| Unstable |  |  |  |  | FC1CCC(C(CC2CCCCN2)C2CCC(F)CC2)CC1 (stereo unspecified) |  |
| Unstable | 16 | 65 | 11 |  | FC1CCC(C(CC2CCCCN2)C2CCCCC2)CC1 (stereo unspecified) |  |
|  |  | 98 | 10 | 32 | C1CCC(C(CC2CCCCN2)C2CCCCC2)CC1.O=C(O)/C=C\C(=O)O (stereo unspecified) [PERHEXILINE MALEATE] |  |
| Stable |  | 79 | 7 |  | Fc1ccc(C(CC2CCCCN2)C2CCCCC2)cc1 (stereo unspecified) |  |
| Stable |  | 56 | 4 |  | c1ccc(C(CC2CCCCN2)C2CCCCC2)cc1 (stereo unspecified) |  |
| Stable | 16 | > 150 | 19 | 11 | C1CCC(C(CC2CCCCN2)C2CCCC2)CC1 (stereo unspecified) |  |

The remaining lines, values behind:

| Compound | Stability [1] | half-life at 5 µM (CYP2D6) [min] | half-life at 3 µM [2] [min] | half-life at 3 µM [3] [min] | IC50 [4] [µM] | Activity (Heart) |
| --- | --- | --- | --- | --- | --- | --- |
| C1CCC(C(CC2CCCCN2)C2CCCCC2)CC1 (racemic) |  |  |  |  |  | Active |
| C1CCC(C(CC2CCCCN2)C2CC2)CC1 (stereo unspecified) | Stable |  | 124 | 3 |  |  |
| C1CCC(CC(C2CCCC2)C2CCC2)NC1 (stereo unspecified) | Stable |  | 51 | 7 |  |  |
| FC1(F)CCC(C(CC2CCCCN2)C2CCC(F)(F)CC2)CC1 (stereo unspecified) | Stable | > 150 | > 4000 | > 1500 | 88 |  |
